Columns and labels:
[1] = biological target: T1, cGMP-specific 3',5'-cyclic phosphodiesterase (Homo sapiens, UniProt O76074); assay: Inhibition of human phosphodiesterase 5
[2] = biological target: Phosphodiesterases; PDE5 & PDE6 (Homo sapiens) (UniProt O76074+Q13956+P18545+P35913+O43924+P16499+P51160); assay: Relative binding to Phosphodiesterase 6 and Phosphodiesterase 5, ratio of IC50; type: protein assay
Phosphodiesterase 1 = Phosphodiesterase 1 (Homo sapiens, UniProt P54750+Q01064+Q14123); assay: Inhibition of human phosphodiesterase 1; type: protein assay
[3] = biological target: cGMP-dependent 3',5'-cyclic phosphodiesterase (Homo sapiens, UniProt O00408); assay: Inhibition of human phosphodiesterase 2
Sequence of cGMP-dependent 3',5'-cyclic phosphodiesterase (O00408 whole entry): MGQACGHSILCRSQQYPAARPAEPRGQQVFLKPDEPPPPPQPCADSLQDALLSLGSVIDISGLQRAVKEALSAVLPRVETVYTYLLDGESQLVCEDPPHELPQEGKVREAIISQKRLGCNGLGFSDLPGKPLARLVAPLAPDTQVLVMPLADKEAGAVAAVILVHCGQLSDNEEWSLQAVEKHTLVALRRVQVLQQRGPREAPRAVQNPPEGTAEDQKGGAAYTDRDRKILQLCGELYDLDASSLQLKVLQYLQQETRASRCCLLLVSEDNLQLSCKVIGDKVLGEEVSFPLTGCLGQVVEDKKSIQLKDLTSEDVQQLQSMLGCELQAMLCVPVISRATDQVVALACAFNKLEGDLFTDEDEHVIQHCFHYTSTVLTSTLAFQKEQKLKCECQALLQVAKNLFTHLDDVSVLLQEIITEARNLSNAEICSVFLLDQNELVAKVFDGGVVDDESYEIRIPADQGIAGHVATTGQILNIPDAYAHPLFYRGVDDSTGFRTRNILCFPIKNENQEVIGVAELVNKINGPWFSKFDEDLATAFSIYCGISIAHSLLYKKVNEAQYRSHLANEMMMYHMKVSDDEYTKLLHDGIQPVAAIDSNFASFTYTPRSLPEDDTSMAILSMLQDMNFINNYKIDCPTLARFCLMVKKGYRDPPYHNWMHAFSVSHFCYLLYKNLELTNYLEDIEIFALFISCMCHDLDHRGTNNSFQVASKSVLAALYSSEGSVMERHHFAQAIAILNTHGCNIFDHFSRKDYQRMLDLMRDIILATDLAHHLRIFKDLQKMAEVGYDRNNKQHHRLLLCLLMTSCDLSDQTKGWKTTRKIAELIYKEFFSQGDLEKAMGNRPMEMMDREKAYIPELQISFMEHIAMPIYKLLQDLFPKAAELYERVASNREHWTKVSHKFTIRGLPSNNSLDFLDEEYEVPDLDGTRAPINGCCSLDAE

Phosphodiesterase 3 = Phosphodiesterase 3 (Homo sapiens, UniProt Q14432+Q13370); assay: Inhibition of human phosphodiesterase 3; type: protein assay
Phosphodiesterase 4 = Phosphodiesterase 4 (Homo sapiens, UniProt P27815+Q08499+Q07343+Q08493); assay: Inhibition of human phosphodiesterase 4; type: protein assay
Phosphodiesterase 6 = assay: Inhibition of human phosphodiesterase 6; type: protein assay
Phosphodiesterase 7 = Phosphodiesterase 7 (Homo sapiens, UniProt Q13946+Q9NP56); assay: Inhibition of human phosphodiesterase 7; type: protein assay
[4] = biological target: Phosphodiesterase, PDE1/PDE5 (Homo sapiens) (UniProt O76074+P54750+Q01064+Q14123); assay: Relative binding to Phosphodiesterase 1 and Phosphodiesterase 5, ratio of IC50; type: protein assay
[5] = biological target: cAMP and cAMP-inhibited cGMP 3',5'-cyclic phosphodiesterase 10A (Homo sapiens, UniProt Q9Y233); assay: Inhibitory concentration against human phosphodiesterase 10
Sequence of cAMP and cAMP-inhibited cGMP 3',5'-cyclic phosphodiesterase 10A (Q9Y233 whole entry): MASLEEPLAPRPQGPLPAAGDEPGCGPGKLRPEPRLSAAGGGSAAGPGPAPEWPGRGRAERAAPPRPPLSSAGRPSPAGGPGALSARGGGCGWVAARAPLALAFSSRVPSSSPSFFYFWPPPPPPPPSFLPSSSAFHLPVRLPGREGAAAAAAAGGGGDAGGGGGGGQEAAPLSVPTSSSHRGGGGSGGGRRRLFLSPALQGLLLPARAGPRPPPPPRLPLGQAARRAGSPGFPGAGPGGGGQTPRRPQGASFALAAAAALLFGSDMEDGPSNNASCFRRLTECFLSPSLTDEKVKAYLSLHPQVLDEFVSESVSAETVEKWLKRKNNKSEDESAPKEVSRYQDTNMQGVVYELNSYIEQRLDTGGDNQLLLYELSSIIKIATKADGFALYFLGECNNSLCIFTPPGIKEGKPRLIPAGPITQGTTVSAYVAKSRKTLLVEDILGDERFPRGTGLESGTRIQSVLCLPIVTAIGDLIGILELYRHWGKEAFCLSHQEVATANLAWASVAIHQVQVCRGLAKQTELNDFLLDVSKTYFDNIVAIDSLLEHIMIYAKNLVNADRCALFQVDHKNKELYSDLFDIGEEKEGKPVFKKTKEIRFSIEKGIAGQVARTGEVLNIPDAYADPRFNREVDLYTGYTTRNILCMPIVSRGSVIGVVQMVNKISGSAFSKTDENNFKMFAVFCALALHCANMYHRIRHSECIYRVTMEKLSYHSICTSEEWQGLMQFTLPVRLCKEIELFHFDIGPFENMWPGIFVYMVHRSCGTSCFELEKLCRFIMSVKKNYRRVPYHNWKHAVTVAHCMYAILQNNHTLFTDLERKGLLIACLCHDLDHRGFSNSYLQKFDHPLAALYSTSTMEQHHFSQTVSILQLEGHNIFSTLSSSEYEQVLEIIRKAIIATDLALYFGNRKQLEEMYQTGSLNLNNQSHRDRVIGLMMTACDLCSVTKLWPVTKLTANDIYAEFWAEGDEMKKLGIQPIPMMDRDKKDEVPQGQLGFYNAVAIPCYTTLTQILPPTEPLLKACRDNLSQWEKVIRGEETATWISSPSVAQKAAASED

[6] = biological target: High affinity cGMP-specific 3',5'-cyclic phosphodiesterase 9A (Homo sapiens, UniProt O76083); assay: Inhibition of Phosphodiesterase 9
Sequence of High affinity cGMP-specific 3',5'-cyclic phosphodiesterase 9A (O76083 whole entry): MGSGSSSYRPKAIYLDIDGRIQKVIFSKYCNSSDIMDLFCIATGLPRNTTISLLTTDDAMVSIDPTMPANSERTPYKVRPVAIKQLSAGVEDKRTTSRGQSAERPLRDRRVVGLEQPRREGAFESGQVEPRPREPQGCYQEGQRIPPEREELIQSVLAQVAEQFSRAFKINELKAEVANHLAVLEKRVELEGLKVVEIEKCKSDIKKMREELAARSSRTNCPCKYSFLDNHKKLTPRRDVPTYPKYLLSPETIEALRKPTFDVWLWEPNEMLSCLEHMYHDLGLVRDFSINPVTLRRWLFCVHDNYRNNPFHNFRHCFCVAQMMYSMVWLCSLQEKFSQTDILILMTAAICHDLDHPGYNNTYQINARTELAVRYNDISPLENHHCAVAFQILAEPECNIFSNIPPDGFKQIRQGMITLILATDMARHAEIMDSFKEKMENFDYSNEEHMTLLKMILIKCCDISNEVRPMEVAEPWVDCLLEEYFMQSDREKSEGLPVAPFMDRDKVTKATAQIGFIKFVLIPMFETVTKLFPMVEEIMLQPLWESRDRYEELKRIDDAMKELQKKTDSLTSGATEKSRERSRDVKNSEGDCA

[7] = Inhibitory concentration against human phosphodiesterase 8 activity
Method in brief: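 Scintillation proximity assay using a cAMP-PDE SPA kit, with 0.05 μM cAMP as substrate.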

[8] = biological target: Dual 3',5'-cyclic-AMP and -GMP phosphodiesterase 11A (Homo sapiens, UniProt Q9HCR9); assay: Inhibition of human phosphodiesterase 11
Sequence of Dual 3',5'-cyclic-AMP and -GMP phosphodiesterase 11A (Q9HCR9 whole entry): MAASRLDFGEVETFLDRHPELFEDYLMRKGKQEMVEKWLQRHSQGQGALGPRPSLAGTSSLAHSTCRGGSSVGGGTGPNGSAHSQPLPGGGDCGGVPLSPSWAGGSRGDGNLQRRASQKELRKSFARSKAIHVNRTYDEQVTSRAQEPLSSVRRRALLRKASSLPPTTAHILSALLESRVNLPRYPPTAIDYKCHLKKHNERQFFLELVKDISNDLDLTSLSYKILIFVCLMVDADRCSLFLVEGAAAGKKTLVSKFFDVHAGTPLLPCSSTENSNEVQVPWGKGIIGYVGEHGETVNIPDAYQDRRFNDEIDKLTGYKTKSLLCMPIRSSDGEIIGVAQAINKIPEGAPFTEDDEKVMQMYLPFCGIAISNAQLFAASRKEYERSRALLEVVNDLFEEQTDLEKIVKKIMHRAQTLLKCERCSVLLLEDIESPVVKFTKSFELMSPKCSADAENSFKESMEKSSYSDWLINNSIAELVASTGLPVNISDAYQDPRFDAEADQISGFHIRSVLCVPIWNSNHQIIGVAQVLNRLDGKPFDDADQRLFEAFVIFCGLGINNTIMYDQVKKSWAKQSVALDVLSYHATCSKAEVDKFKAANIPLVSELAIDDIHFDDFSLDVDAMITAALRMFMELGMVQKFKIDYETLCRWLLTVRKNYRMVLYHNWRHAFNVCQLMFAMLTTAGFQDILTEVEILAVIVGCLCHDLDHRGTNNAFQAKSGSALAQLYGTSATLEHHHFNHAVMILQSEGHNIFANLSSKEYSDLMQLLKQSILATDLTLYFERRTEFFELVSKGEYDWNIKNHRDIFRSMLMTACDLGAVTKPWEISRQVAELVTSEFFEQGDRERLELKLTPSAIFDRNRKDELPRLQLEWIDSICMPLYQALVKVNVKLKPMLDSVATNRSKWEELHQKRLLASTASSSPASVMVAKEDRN

[9] = biological target: T1, cGMP-specific 3',5'-cyclic phosphodiesterase; assay: Percentage inhibition of human phosphodiesterase 5 at 100 nM

| Structure (SMILES) | IC50 [1] | Ratio [2] | other results |
| --- | --- | --- | --- |
| CCN1C(=O)c2nc(CCc3ccccc3)n(Cc3ccccc3)c2N2C[C@@H](Cc3ccccc3)N=C12 | 74 nM | 7.4 | – |
| CCN1C(=O)c2c(nc(Br)n2Cc2ccc(O)cc2)N2C[C@@H](Cc3ccccc3)N=C12 | 2.5 nM | 72 | IC50 (Phosphodiesterase 1): > 10000 nM; IC50 [3]: > 10000 nM; IC50 (Phosphodiesterase 3): > 10000 nM; IC50 (Phosphodiesterase 4): 1400 nM; IC50 (Phosphodiesterase 6): 180 nM; IC50 (Phosphodiesterase 7): > 10000 nM; Ratio [4]: > 4000; IC50 [5]: 2200 nM; IC50 [6]: > 10000 nM; IC50 [7]: > 10000 nM; IC50 [8]: 540 nM |
| CCN1C(=O)c2c(nc(I)n2Cc2ccc(O)cc2)N2C[C@@H](Cc3ccccc3)N=C12 | 3.3 nM | 93.9 | – |
| CN1CC(=O)N2[C@H](c3ccc4c(c3)OCO4)c3[nH]c4ccccc4c3C[C@@H]2C1=O | – | – | IC50 (Phosphodiesterase 1): > 10000 nM; IC50 [3]: > 10000 nM; IC50 (Phosphodiesterase 3): > 10000 nM; IC50 (Phosphodiesterase 7): > 10000 nM; IC50 [5]: > 10000 nM; IC50 [6]: > 10000 nM; IC50 [7]: > 10000 nM |
| CCN1C(=O)c2nc(Br)n(Cc3ccc(O)cc3)c2N2C[C@@H](Cc3ccccc3)N=C12 | 7.8 nM | 51.3 | Ratio [4]: > 1590 |
| CCN1C(=O)c2nc(C#Cc3ccccc3)n(Cc3ccccc3)c2N2C[C@@H](Cc3ccccc3)N=C12 | – | 15 | Ratio [4]: > 303 |
| CCC[C@@H]1CN2C(=N1)N(CC)C(=O)c1[nH]c(Cc3ccccc3)nc12 | 60 nM | 0.7 | Ratio [4]: > 167 |
| CN1C(=O)c2[nH]c(Cc3ccccc3)nc2N2C[C@@H](Cc3ccccc3)N=C12 | 100 nM | 2.3 | Ratio [4]: 11 |
| C=CCN1C(=O)c2nc(Cc3ccccc3)n(Cc3ccccc3)c2N2C[C@@H](Cc3ccccc3)N=C12 | – | – | inhibition [9]: 17% |
| CCN1C(=O)c2nc(C#Cc3ccccc3)n(Cc3ccc(O)cc3)c2N2C[C@@H](Cc3ccccc3)N=C12 | 6.5 nM | 23 | Ratio [4]: > 1540 |
| Oc1nc2n(c3nc(Cc4ccccc4)nc1-3)C[C@@H](Cc1ccccc1)N2 | – | – | inhibition [9]: 22% |
| CCCN1C(=O)c2[nH]c(Cc3ccccc3)nc2N2C[C@@H](Cc3ccccc3)N=C12 | – | – | inhibition [9]: 25% |
| CCN1C(=O)c2c(nc(I)n2Cc2ccccc2)N2C[C@@H](Cc3ccccc3)N=C12 | – | – | inhibition [9]: 32% |
| CCN1C(=O)c2c(nc(Cl)n2Cc2ccc(O)cc2)N2C[C@@H](Cc3ccccc3)N=C12 | 2.3 nM | 93.5 | Ratio [4]: > 4350 |
| CCN1C(=O)c2c(nc(Cc3ccccc3)n2Cc2ccc(O)cc2)N2C[C@@H](Cc3ccccc3)N=C12 | 29 nM | 7.4 | – |
| CCN1C(=O)c2c(nc(Cc3ccccc3)n2Cc2ccccc2)N2C[C@@H](Cc3ccccc3)N=C12 | – | – | inhibition [9]: 23% |
| CC(C)N1C(=O)c2nc(Cc3ccccc3)n(Cc3ccccc3)c2N2C[C@@H](Cc3ccccc3)N=C21 | – | – | inhibition [9]: 13% |
| CCN1C(=O)c2nc(Cc3ccccc3)n(Cc3ccc(OC)cc3)c2N2C[C@@H](Cc3ccccc3)N=C12 | 38 nM | 7.5 | – |
| O=C1c2nc(Cc3ccccc3)n(Cc3ccccc3)c2N2C[C@@H](Cc3ccccc3)N=C2N1C1CC1 | – | – | inhibition [9]: 12% |
| CC[C@@H]1CN2C(=N1)N(CC)C(=O)c1nc(Cc3ccccc3)n(Cc3ccccc3)c12 | – | – | inhibition [9]: 4% |
| CCN1C(=O)c2c(nc(C#Cc3ccccc3)n2Cc2ccc(OC)cc2)N2C[C@@H](Cc3ccccc3)N=C12 | 14 nM | 1.7 | – |
| CCCc1nc(C)c2c(=O)nc(-c3cc(S(=O)(=O)N4CCN(CC)CC4)ccc3OCC)[nH]n12 | – | – | IC50 [3]: > 10000 nM; IC50 [5]: 790 nM; IC50 [7]: > 10000 nM; IC50 [8]: 130 nM |
| CCN1C(=O)c2c(nc(C#Cc3ccccc3)n2Cc2ccc(O)cc2)N2C[C@@H](Cc3ccccc3)N=C12 | 5.3 nM | 19.8 | – |
| CCN1C(=O)c2c(nc(Cc3ccccc3)n2Cc2ccc(OC)cc2)N2C[C@@H](Cc3ccccc3)N=C12 | 130 nM | 1.8 | – |

| Structure (SMILES) | IC50 [1] | Ratio [2] | other results |
| --- | --- | --- | --- |
| CCN1C(=O)c2nc(Br)n(Cc3ccc(OC)cc3)c2N2C[C@@H](Cc3ccccc3)N=C12 | 48 nM | 7.8 | – |
| CCN1C(=O)c2ncn(Cc3ccccc3)c2N2C[C@@H](Cc3ccccc3)N=C12 | 200 nM | 5 | – |
| CCN1C(=O)c2c(nc(Br)n2Cc2ccc(OC)cc2)N2C[C@@H](Cc3ccccc3)N=C12 | – | 4.8 | – |
| CCN1C(=O)c2c(nc(C#Cc3ccccc3)n2Cc2ccccc2)N2C[C@@H](Cc3ccccc3)N=C12 | 40 nM | 3.6 | – |
| CC(C)N1C(=O)c2[nH]c(Cc3ccccc3)nc2N2C[C@@H](Cc3ccccc3)N=C21 | 22 nM | 4 | – |
| CCN1C(=O)c2nc(C#Cc3ccccc3)n(Cc3ccc(OC)cc3)c2N2C[C@@H](Cc3ccccc3)N=C12 | 20 nM | 4.5 | – |
| CCN1C(=O)c2nc(Cc3ccccc3)n(Cc3ccccc3)c2N2C[C@@H](c3ccccc3)N=C12 | 40 nM | 1.3 | – |
| CCN1C(=O)c2[nH]c(Cc3ccccc3)nc2N2C[C@@H](C(C)C)N=C12 | 28 nM | 1 | Ratio [4]: 59 |
| CCC[C@@H]1CN2C(=N1)N(CC)C(=O)c1nc(Cc3ccccc3)n(Cc3ccccc3)c12 | 35 nM | 4.9 | Ratio [4]: > 286 |
| CCCc1nn(C)c2c(=O)[nH]c(-c3cc(S(=O)(=O)N4CCN(C)CC4)ccc3OCC)nc12 | – | – | IC50 [7]: > 10000 nM |
| CN1C(=O)c2nc(Cc3ccccc3)n(Cc3ccccc3)c2N2C[C@@H](Cc3ccccc3)N=C12 | – | – | inhibition [9]: 6% |
| CCN1C(=O)c2nc(Cc3ccccc3)n(Cc3ccc(O)cc3)c2N2C[C@@H](Cc3ccccc3)N=C12 | 28 nM | 7.9 | – |
| O=C1c2[nH]c(Cc3ccccc3)nc2N2C[C@@H](Cc3ccccc3)N=C2N1CC(F)(F)F | – | – | inhibition [9]: 34% |
| CCN1C(=O)c2nc(Br)n(Cc3ccccc3)c2N2C[C@@H](Cc3ccccc3)N=C12 | 145 nM | 4.5 | – |
| CCN1C(=O)c2[nH]c(Cc3ccccc3)nc2N2C[C@@H](Cc3ccccc3)N=C12 | – | 1.8 | Ratio [4]: > 2220 |
| CCN1C(=O)c2nc(Cc3ccccc3)n(Cc3ccccc3)c2N2C[C@@H](Cc3ccccc3)N=C12 | – | 5.3 | Ratio [4]: > 313 |
| CCN1C(=O)c2nc(Cl)n(Cc3ccccc3)c2N2C[C@@H](Cc3ccccc3)N=C12 | 60 nM | 7.3 | – |
| O=C1c2nc(Cc3ccccc3)n(Cc3ccccc3)c2N2C[C@@H](Cc3ccccc3)N=C2N1CC(F)(F)F | – | – | inhibition [9]: 7% |
| CC[C@@H]1CN2C(=N1)N(CC)C(=O)c1[nH]c(Cc3ccccc3)nc12 | 33 nM | 2.4 | Ratio [4]: > 303 |
| CCN1C(=O)c2[nH]c(Cc3ccccc3)nc2N2C1=N[C@@H]1CCC[C@@H]12 | 19 nM | – | Ratio [4]: 342 |
| CCN1C(=O)c2c(nc(C)n2Cc2ccc(O)cc2)N2C[C@@H](Cc3ccccc3)N=C12 | 15 nM | 40 | – |
| CON1C(=O)c2nc(Cc3ccccc3)n(Cc3ccccc3)c2N2C[C@@H](Cc3ccccc3)N=C12 | – | – | inhibition [9]: 17% |
| O=C1c2nc(Cc3ccccc3)[nH]c2N2C[C@@H](Cc3ccccc3)N=C2N1C1CC1 | – | – | inhibition [9]: 21% |
| CN1C(=O)c2[nH]c(Cc3ccccc3)nc2N2C1=N[C@@H]1CCC[C@@H]12 | – | – | Ratio [4]: 1.3 |
